Source: the EternaBench riboswitch data

Tested on: MS2 coat protein
Test: apparent Kd, MS2 coat protein; higher = weaker binding; RNA-MaP array; FMN 200 µM where present
Procedure, shortened: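 Designs were transcribed by stalled E. coli RNA polymerase on Illumina sequencing-chip clusters. They were titrated with SNAP-549-labelled MS2 coat protein from 0.7 or 1.5 nM, doubling to 3 µM, without and then with constant ligand. Buffer: 100 mM Tris-HCl pH 7.5, 80 mM KCl, 4 mM MgCl2, BSA, DTT, yeast tRNA, Tween-20. Green signal was normalised to red-channel RNA signal and control-cluster median Fmax. Apparent Kd is the median of filtered per-cluster binding-curve fits.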

[1] = designed as: ON switch for flavin mononucleotide, no ligand
[2] = ligand present: flavin mononucleotide, designed as: ON switch for flavin mononucleotide
[3] = designed as: OFF switch for flavin mononucleotide, no ligand
[4] = ligand present: flavin mononucleotide, designed as: OFF switch for flavin mononucleotide

UCGAAAAUACAAGGAUAUCAAUUGUAGCUAAAUUCAACAUGAGGAUCACCCAUGUAACUAUGGAGUGAGAAGGUGUAGUAAUUU
apparent Kd [1]: 113 nM | apparent Kd [2]: 450 nM

GCACUGGAUGUAGGAUAUCAGGACGAUAAGUCCUGAGAAGGACAUGAGGAUCACCCAUGUGCUUAAACCAGUGCAUAUAAUAUA
apparent Kd [3]: 12.2 nM | apparent Kd [4]: 18.4 nM

UUACUAUAACAGAAGGCUAAAUAAUAUAUAAAUGGAGGAUAUGUUACAUGAGGAUCACCCAUGUUUCACCCACAUGAGGAUCAC
apparent Kd [3]: 13.7 nM | apparent Kd [4]: 42 nM

AAAAAACAUGAGGAUCACCCAUGUCAGGAUAUCGUAAAAAAAAAAAAAAAAAAAAAUGCGAGAAGGGACUGGAA
apparent Kd [3]: 87.4 nM | apparent Kd [4]: 125 nM

CUGAAUCGAGGAUAUUGUACUGCUGACAUGAGGAUCACCCAUGUAUGUUAACUCGGCCGUCGAGAAGGCGAACAUA
apparent Kd [3]: 27.6 nM | apparent Kd [4]: 18 nM

UGGGUAAAUGUAGGAUAUCCAUAAUAAUAAUAAGGAGAAGGACAUGAGGAUCACCCAUGUACAGGGAAUUACCCAUUUCCUCUC
apparent Kd [3]: 1340 nM | apparent Kd [4]: 1170 nM

GGCAAUAACGAGGAUAUCGUAUCGGAAACGAUACGAGAAGGUGUAACAUGAGGAUCACCCAUGUUCCUUAAGCC
apparent Kd [3]: 24.9 nM | apparent Kd [4]: 26.6 nM

AUGACAUGCAGAGCGCAACGGCGUACAUGAGGAUCACCCAUGUAGGAUAUACUACACAAAGUGUAGUAGAAGGACAUGCGACGG
apparent Kd [3]: 30.8 nM | apparent Kd [4]: 50.8 nM

GUUUGACAUGAGGAUCACCCAUGUGAGGAUAUACGAGUAGCUGCUAGGUAGUUAGUAUGUAGAAGGUGCGUGUU
apparent Kd [3]: 75.6 nM | apparent Kd [4]: 71 nM

GUGUAGAUAGGAUAUGCGUGAGUCUAGCGAAGCUAGGCUCUACAUGAGGAUCACCCAUGUAGAAGGGUCUACAC
apparent Kd [3]: 21 nM | apparent Kd [4]: 18.1 nM

GAUAAGGGAGGAUAUACGGAACGGUUUAUGCUCAGUGAGGCACAUGAGGAUCACCCAUGUAGAAGGCCCGACAG
apparent Kd [3]: 28.2 nM | apparent Kd [4]: 120 nM

AUACCACGAGGAUAUCGUCUAUUUCACAUGAGGAUCACCCAUGUUAUCCUUGUUUCGUUUCGAGAAGGCGUGUUUU
apparent Kd [3]: 47.5 nM | apparent Kd [4]: 110 nM

AUCGUUCGAGAGAAGGGAACAUGAGGAUCACCCAUGUUACCUCACCUGGUGACGGAACUCCAAGUUCAGGAUAUCUCGAGCAAU
apparent Kd [3]: 5.38 nM | apparent Kd [4]: 8.25 nM

GUGUAGAUAUCAGGAUAUCUAUUUCCUACAUGAGGAUCACCCAUGUAGAUGAUCACCCAUGUAAAGGAGAAGGGAUAUCUAUAC
apparent Kd [1]: 192 nM | apparent Kd [2]: 156 nM

AACAUUGACAAGAAGGCAAACAUGAGGAUCACCCAUGUUCUGCAUGUAUAUUGAGGAUAUUGCCAAUGUAUGUGGAUCACCCAA
apparent Kd [3]: 6.76 nM | apparent Kd [4]: 14.8 nM

AGCCUACAUGAGGAUCACCCAUGUCAGGAUAUCUCGCGACGUGUCGGGAACACGUUGCAGAGAAGGGACUCGGG
apparent Kd [3]: 56.4 nM | apparent Kd [4]: 69.4 nM

GUUUUGUAAGAGAAGGAGGACUUCAUGAGGAUCACCCAUGUGUUAGUACUUAGGAUAUUUGACAACAUGAGGAUCACCCAUGUC
apparent Kd [1]: 57.8 nM | apparent Kd [2]: 57.9 nM

AAGACACAUCUAGGAUAUGGUGAUGCUCAGAACACAUGAGGAUCACCCAUGUAGCUUGUGUAUAAUCAGAAGGAGAACCGUGUA
apparent Kd [1]: 36.4 nM | apparent Kd [2]: 259 nM

AGAACGUCAGGAUAUCGAACAACAAGUAAAUAGAGAAGAAGCGAGAAGGGACAUGAGGAUCACCCAUGUAAGAA
apparent Kd [3]: 57.6 nM | apparent Kd [4]: 45.3 nM

AAAAAGUGAGGAUAUACGCUGUGGAGUAGACACAACCAGUCGUAGAAGGCACAUGAGGAUCACCCAUGUUCAAA
apparent Kd [3]: 27.2 nM | apparent Kd [4]: 30.1 nM

GUUUGAUGAGGAUAUCGAGGUUAGUACAUGAGGAUCACCCAUGUUAUCCAGGUGUCGGUUCGAGAAGGUAUUGGAC
apparent Kd [3]: 18.4 nM | apparent Kd [4]: 38.1 nM

AGGUGACAUGAGGAUCACCCAUGUAAGGAUAUACGGUUAGUGGAGAGUUGGAAGAGAGGUAGAAGGUACGGAGC
apparent Kd [3]: 288 nM | apparent Kd [4]: 137 nM

GCGUACAUAUCAGGAUAUCAUUGAAUGGAUUAACACAGUGAAUACAUGAGGAUCACCCAUGUGCUUGAGAAGGGAUUACAACGC
apparent Kd [3]: 10.9 nM | apparent Kd [4]: 9.4 nM

GCUGUGGCAUGAGGAUAUGGUCUGCUUUGCAGACCAGAAGGCAUGUCAAUAGACAUGAGGAUCACCCAUGUAGUUAACACAGCA
apparent Kd [1]: 510 nM | apparent Kd [2]: 38.6 nM

CGCUACACCCAGAAGGACAUGAGGAUCACCCAUGUAGGAUAUGGGAGACACAGUCCCGUGUAGAGAAACUACGCUAGUGUAGCG
apparent Kd [1]: 344 nM | apparent Kd [2]: 112 nM

GUCAGCUCGUGAGGAUAUACAUGUGCUGGAGACAGCACUAAUUAAAUCACAUGAGGAUCACCCAUGUAGAAGGCACGAGCUGAU
apparent Kd [3]: 16.6 nM | apparent Kd [4]: 26.4 nM

AAGGAUAGAGGAUAUACAUAGAUACAGAUUCAUGUAGACCUACAUGAGGAUCACCCAUGUAGAAGGCUAUCCUA
apparent Kd [3]: 19.2 nM | apparent Kd [4]: 113 nM

GCUGGGUCAGGAUAUACGAGAUCGAAAGAUCGAAGAUCCGUACAUGAGGAUCACCCAUGUAGAAGGGACUGGGC
apparent Kd [3]: 21.4 nM | apparent Kd [4]: 44.7 nM

UGAUAGGACAGAGGAUAUACAUGCUAGAGAUACUAGCUAAAUUUCCUCACAUGAGGAUCACCCAUGUAGAAGGCUGUCCUAUCU
apparent Kd [3]: 19.4 nM | apparent Kd [4]: 378 nM

GAGCUAUGAGGAUAUGCAUAUAUACGGAUUCGUGUAGUACUACAUGAGGAUCACCCAUGUAGAAGGCGUGGCUG
apparent Kd [3]: 13.4 nM | apparent Kd [4]: 16.7 nM

GCGUUGAACGAGAAGGCCAAUACAUGAGGAUCACCCAUGUAGUGAAGUAUUGGAGGAUAUCGAUCGUCGUCUCAUGAGCAACGC
apparent Kd [3]: 8.88 nM | apparent Kd [4]: 25.3 nM

CUGACGGCGACGACAUUUCCAGAACCAGAAGGUGAAGUCAACAUGAGGAUCACCCAUGUCUAUAUCAAGGAUAUGGUAGUGGGC
apparent Kd [1]: 301 nM | apparent Kd [2]: 92.2 nM

AAUAUAAAGAGCUGGUAAAACUCGACAUGAGGAUCACCCAUGUAGGAUAUCAGCACGAUAAGUGCUGAGAAGGACAUCCAGCUC
apparent Kd [3]: 15.4 nM | apparent Kd [4]: 17.6 nM

UAGACGUUGCAGAAGGUUAUUUUUAUAACGUGCCACUUGACAUGAGGAUCACCCAUGUAAUUGAUGAAGGAUAUGCAACGGUAG
apparent Kd [3]: 6.34 nM | apparent Kd [4]: 5.83 nM

AUAAUUUUAUAAUUCUAUUUAUUCAGAAGGCAUAACAUGAGGAUCACCCAUGUAAAUUAAUGUUAUGAGGAUAUGAUUUGGUUA
apparent Kd [3]: 18.6 nM | apparent Kd [4]: 130 nM

GUGGUUCUCGUAGGAUAUGUAGGAUAUGCCUACAUGAGGAUCACCCAUGUUCGCAUGGCAGAAGGACAGAAGGACGAUCACCAG
apparent Kd [1]: 54.6 nM | apparent Kd [2]: 27.7 nM

GUUCUUCCUGUAAGGAUAUCCAUGUAUCAAAGUAUGGAGAAGGUACAUGAGGAUCACCCAUGUCACCCGCGUUA
apparent Kd [3]: 22.8 nM | apparent Kd [4]: 49.6 nM

GAGUAGAUCCGAGGAUAUACAAUCCGGAAACGGUACAUGAGGAUCACCCAUGUAGAAGGCGGAUCUACAGGUACUAAAGUACCG
apparent Kd [3]: 5.99 nM | apparent Kd [4]: 9.24 nM

CUUUUGUGAGGAUAUCAGUAGUAGAACAAUAGUACUACUACUGAGAAGGCACAUGAGGAUCACCCAUGUUUCUC
apparent Kd [3]: 62.3 nM | apparent Kd [4]: 302 nM

CGUGUGUGAGGAUAUGACAAUGGUAUCUUCGGAUACCAUUGUCAGAAGGUACAUGAGGAUCACCCAUGUAGAUC
apparent Kd [3]: 37.7 nM | apparent Kd [4]: 70.3 nM

AGCUAGUCAGGAUAUACAAACAUGUCGAGAGACGUGAAGGGACAUGAGGAUCACCCAUGUAGAAGGGACUAGCA
apparent Kd [3]: 59 nM | apparent Kd [4]: 234 nM

UUCGUGCAGCAUUGCUGUACGCGUACAUGAGGAUCACCCAUGUAGGAUAUGGUAGGCAAAGCUUACUAGAAGGAUAUAGUGAUC
apparent Kd [3]: 109 nM | apparent Kd [4]: 114 nM

UUCCCAAGUGCAGGAUAUGCUUCACCGACCUCAGCAGAAGGGCACAUGAGGAUCACCCAUGUGGCAAAAGUACACAGCAAGCUG
apparent Kd [3]: 7.74 nM | apparent Kd [4]: 11 nM

GGCAUGCAAAUAAAACAUGAGGAUCACCCAUGUGAGUCUCAUGAGGAUAUGCAGGUCAAAGACUUGCAGAAGGCAUGGCGUGCC
apparent Kd [1]: 1950 nM | apparent Kd [2]: 132 nM

AUGCUCAGAGGAUAUACAUGAGGAUCACCCAUGUGUUACCGAGGAGUACGGUCGUCACGUAGAAGGCUGGGUAA
apparent Kd [3]: 17.9 nM | apparent Kd [4]: 58.8 nM

GGGCAAUUAGGAUAUACAUGAGGAUCACCCAUGUGGAAGCCCGGACAGGUAAUCCACUGUAGAAGGGAUUGCGG
apparent Kd [3]: 14.8 nM | apparent Kd [4]: 15 nM

ACAUGAUACUAGGAUAUCAGCAUACUUCAAUGUUGAGAAGGAGUAACAUGAGGAUCACCCAUGUAUCCAACAUG
apparent Kd [3]: 46.9 nM | apparent Kd [4]: 219 nM

GGACGUCACAUUAACAUGAGGAUCACCCAUGUAAAAUAACAUGAGGAUAUGGAUCCUAAUUGGAUCCAGAAGGCAUGGACGUCC
apparent Kd [1]: 7.66 nM | apparent Kd [2]: 5.58 nM
